Assay results published in BindingDB's records for doi:10.1021/jm9600205 (National Institute of Diabetes, 1996).

Target: Adenosine receptor A2a (Rattus norvegicus, UniProt P30543)
Assay: Displacement of [3H]-CGS- 21680 binding to Adenosine A2A receptor in rat striatal membranes
Summary of the method: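 Adenosine deaminase (3 units/mL) present during preparation, 30 min preincubation at 30 °C and incubation. At least five competitor concentrations over 3 orders of magnitude.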

Sequence of Adenosine receptor A2a (P30543 whole entry): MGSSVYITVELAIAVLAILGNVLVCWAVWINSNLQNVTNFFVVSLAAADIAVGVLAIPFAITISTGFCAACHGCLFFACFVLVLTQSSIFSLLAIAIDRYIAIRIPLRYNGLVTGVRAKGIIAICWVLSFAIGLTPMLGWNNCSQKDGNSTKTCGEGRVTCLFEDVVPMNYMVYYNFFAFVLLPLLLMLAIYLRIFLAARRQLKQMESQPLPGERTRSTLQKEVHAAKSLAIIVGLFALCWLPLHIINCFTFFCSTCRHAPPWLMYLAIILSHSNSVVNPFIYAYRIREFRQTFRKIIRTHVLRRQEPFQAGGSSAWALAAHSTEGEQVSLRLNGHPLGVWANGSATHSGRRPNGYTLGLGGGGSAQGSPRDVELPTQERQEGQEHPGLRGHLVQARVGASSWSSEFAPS

## CCOC(=O)C1=C(C)N=C(C)C(C(=O)OC)C1C (configuration not stated) [2,4,6-Trimethyl-1,4-dihydro-pyridine-3,5-dicarboxylic acid 3-ethyl ester 5-methyl ester]
  Ki: 46.1 µM

## CCOC(=O)C1=C(c2ccccc2)N=C(C)C(C(=O)OCC)C1C (configuration not stated) [2,4-Dimethyl-6-phenyl-1,4-dihydro-pyridine-3,5-dicarboxylic acid diethyl ester]
  Ki: 35.9 µM
